Source: PubChem BioAssay (several laboratories)
Hits are enriched below; roughly 2.1% of the tested compounds scored in any of these assays.
p97 ATPase inh = inhibitors of human p97 ATPase; P55072; recombinant p97 ATPase, Kinase-Glo ATP luminescence, 3 h; inhibition, % at 8 µM; 220,000 tested, 0.42% active; AID 1481; in the data active = inhibition above about 15%;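 also: 0% = DMSO vehicle and 100% = wells lacking enzyme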
Hck Nef HTS = blocks Nef-activated human Hck kinase; AID 463187; inhibition, % at 20 µM; P08631; Recombinant Hck-YEEI plus Nef, Z-Lyte FRET kinase assay; 220,000 tested, 0.68% active;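 active = Hck-Nef kinase inhibition above about 50%, limit read from the data; inactive = inhibition below that limit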;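 also: 0% = DMSO with Hck plus Nef and 100% = Hck alone without Nef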
Target sequence (P08631 whole entry, looked up): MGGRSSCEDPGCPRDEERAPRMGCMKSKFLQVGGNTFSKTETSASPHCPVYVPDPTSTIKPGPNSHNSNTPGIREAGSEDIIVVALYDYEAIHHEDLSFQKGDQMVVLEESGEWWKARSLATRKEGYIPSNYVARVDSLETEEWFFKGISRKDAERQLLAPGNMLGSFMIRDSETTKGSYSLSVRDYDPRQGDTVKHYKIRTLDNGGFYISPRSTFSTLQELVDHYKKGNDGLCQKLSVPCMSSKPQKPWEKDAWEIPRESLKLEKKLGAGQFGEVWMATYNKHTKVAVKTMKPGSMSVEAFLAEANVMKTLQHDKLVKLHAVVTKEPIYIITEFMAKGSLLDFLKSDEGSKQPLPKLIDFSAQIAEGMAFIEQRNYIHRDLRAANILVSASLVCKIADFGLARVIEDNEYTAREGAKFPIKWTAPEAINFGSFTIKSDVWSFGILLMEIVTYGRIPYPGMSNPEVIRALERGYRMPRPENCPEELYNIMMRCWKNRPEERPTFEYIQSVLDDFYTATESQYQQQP
Tb hexokinase = blocks Trypanosoma brucei hexokinase 1 activity; inhibition, % at 10 µM; 220,000 tested, 0.11% active; recombinant TbHK1, G6PDH-coupled NADH A340;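 active = inhibition of 50% or more in the single-dose primary screen; inactive = inhibition below 50%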
RanGTP-Imp inh = inhibitors of RanGTP-importin-beta interaction, primary screen, biochemical, FRET, CFP-Ran, YFP-importin-beta, homogeneous | cell-free CFP-Ran/YFP-importin-beta FRET ratio | inhibition, % (concentration not given with the values) | 300,000 tested, 1.1% active | AID 2216;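 active = more than half of the replicate wells show a fall in the fluorescence ratio signal beyond about 16%, limit read from the data, passing the limit was not always enough; inconclusive = exactly half of the replicate wells pass the set limit; inactive = fewer than half of replicates pass the limit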;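 also: 0% = DMSO wells and 100% = Ran loaded with GDP instead of GTP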
Runt-CBFb FRET = Runt domain-CBFb interaction inhibition. Q01196+Q13951. inhibition, % at 20 µM. 220,000 tested, 0.46% active. AID 1496. Cerulean-Runt/Venus-CBFb FRET ratio 530/480, 1 h;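 active = inhibition over about 50% at 20 µM in the single-dose screen, limit read from the data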;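 also: 0% = DMSO wells and 100% = excess unlabeled CBFb competitor control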
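Doses: 20 µM compound in 1% DMSO | Material: Cerulean-labeled Runt domain protein | Amount: Each fluorescent fusion protein 100 nM | Schedule: Two 1 h room-temperature incubations shielded from light | Measured by: FRET fluorescence | Evaluation: Loss of energy transfer signal | Controls: Unlabeled CBFb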
Runt-SMMHC FRET = inhibitors of human RUNX1 Runt domain binding to CBFb-SMMHC. AID 1434. inhibition, % at 20 µM. 220,000 tested, 0.74% active. Cerulean-Runt/Venus-CBFb-SMMHC FRET ratio 530/480, 1 h. Q01196+Q13951;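 active = mean inhibition across duplicate retests at 20 µM reaching about 50%, limit read from the data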;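 also: 0% = DMSO wells and 100% = wells with excess untagged CBFb-SMMHC; inhibitors lower the FRET ratio by blocking Runt binding to CBFb-SMMHC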
Numbers without * were called inactive; ? = inconclusive; · = no result shown.

SMILES | p97 ATPase inh | Hck Nef HTS | Tb hexokinase | RanGTP-Imp inh | Runt-CBFb FRET | Runt-SMMHC FRET
COc1ccc(C2=Nn3c(nnc3C(F)(F)F)SC2)cc1 | · | · | · | -2 | · | ·
O=C(O)/C=C/c1ccc(S(=O)(=O)Nc2ccc3[nH]c(=O)[nH]c3c2)cc1 | · | · | · | 27* | · | ·
COCCNC(=S)N=Nc1c(O)[nH]c2c(C)cc(C)cc12 | 0 | 5 | -6 | 156* | -1 | -1
O=C(CCN1C(=O)[C@@H]2Cc3ccccc3CN2C1=O)N[C@H](C(=O)O)c1ccccc1 | · | · | · | 0 | · | ·
CCC1C2CN(C(C)=O)CC=C2C(C#N)=C(N)C1(C#N)C#N (configuration not stated) | 5 | 6 | 34 | 0 | 8 | 25
COc1cc(N)c(C(=O)c2nccc3cc(OC)c(OC)cc23)cc1OC | · | · | · | 0 | · | ·
N#CCC(=O)Nc1ccc(C(=O)OCC(=O)N=c2sccn2Cc2ccccc2Cl)cc1 | · | · | · | -2 | · | ·
Cc1cc(C)c(C#N)c(SCc2nc3ccccc3[nH]2)n1 | 1 | 6 | -2 | 19* | 4 | 13
CCN(C(=O)c1cc2c(=O)n3ccccc3nc2n1CCCOC)C1CCCCC1 | · | · | · | 2 | · | ·
O=C(c1cnn2c(C(F)(F)F)cc(-c3cccs3)nc12)N1CCCC1 | -3 | 4 | -34 | 5 | 6 | 4
CC(C)N1CCc2c(sc(NC(=S)NC(=O)c3ccccc3)c2C#N)C1 | -2 | 3 | -15 | 162* | 19 | 60*
CCCNC(=O)c1c(N)n(-c2cc(OC)cc(OC)c2)c2nc3ccccc3nc12 | 2 | 23 | -1 | 58* | 33 | 109*
COC(=O)c1ccc(-c2sc3nc(N4CCOCC4)c4c(c3c2N)CC(C)(C)OC4)o1 | 6 | -9 | -13 | 24* | -2 | -24
COc1ccc(Cl)cc1-c1nc(SCC(=O)NC2CC2)n[nH]1 | 1 | 15 | 7 | 2 | 1 | 4
CCCN1Cc2cccc(C(=O)NCCc3ccccc3)c2C1=O | · | · | · | 4 | · | ·
Cc1[nH]c2ccccc2c1CCO | -3 | -1 | 4 | 6 | 43 | -2
CCc1nnc(NC(=O)C2COc3ccccc3O2)s1 (configuration not stated) | 5 | -2 | -2 | 6 | 1 | 1
Cc1ccc(SCCNS(=O)(=O)c2ccc3c(c2)OCCO3)cc1 | -7 | 1 | -6 | 3 | -4 | -3
Cc1ccc(OCC(=O)N(Cc2ccccc2)c2c(N)n(Cc3ccccc3)c(=O)[nH]c2=O)c(C)c1 | · | · | · | -3 | · | ·
CN1CCc2c(sc(N)c2C(=O)O)C1 | 0 | -12 | 1 | 50* | 75* | 144*
Nc1nc(N)c2nc(-c3ccccc3)c(N)nc2n1 | 10 | 28 | 0 | -1 | 26 | 56*
CN1CCc2c(sc(NC(=O)Cc3ccccc3)c2C#N)C1 | · | · | · | 164* | · | ·
Cc1cc(C(=O)NCc2ccccc2F)c2ccccc2n1 | · | · | · | -3 | · | ·
Cc1ccc2nc3c(cc(C(=O)NC4CCCCC4)c(=N)n3C3CCCCC3)c(=O)n2c1 | · | · | · | 182* | · | ·
O=c1cc(N2CCCCC2)[nH]c(=O)n1C1CCCCC1 | 8 | 13 | -4 | 12 | 2 | -6
COc1ccc(N2CCN(c3nc4ccccc4n3CC(=O)c3ccccc3)CC2)cc1 | -7 | -10 | 7 | 9 | -2 | -5
Cc1cccc(NC(=O)CN2C(=O)N/C(=C\c3ccc(-c4cccc(C(=O)O)c4)o3)C2=O)c1 | 7 | 80* | -14 | 26* | 85* | 80*
Nc1cccc2c1C(=O)N(C(=O)c1cccc(S(=O)(=O)N3CCCC3)c1)C2=O | -4 | -23 | 0 | 9 | -30 | 62*
Cc1cccn2c(=O)c(/C=C(\C#N)C(=O)NCc3ccco3)c(N3CCCCC3)nc12 | -2 | 3 | -3 | 2 | 65* | 60*
